Most compounds without a hit are left out; they make up all but 3.7% or so of the library.
GASC-1 inh: inhibitors of GASC-1 histone demethylase, primary screen, biochemical, fluorescence, DELFIA europium; inhibition, % at 2.35 µM; Lysine-specific demethylase 4C (Homo sapiens), Q9H3R0; AID 2099, 2009; actives 0.069% (n = 330,000); GST-JMJD2C(1-420) H3K9me3 demethylation;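 active = more than half of a compound's replicate wells show inhibition beyond 50%, single wells judged on their own value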;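 note: signal counts dimethyl H3K9 product captured on neutravidin plate; 0% = median of DMSO wells and 100% = 0.3 times that DMSO median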
SR-BI uptake up: activators of SR-BI mediated DiI-HDL uptake, primary screen, ldlA[mSR-BI] CHO cells, DiI fluorescence | 3 h; 100 = double the neutral-control signal | activation, % at 12.5 µM | AID 504775, 2011 | actives 0.096% (n = 320,000);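 active = mean replicate activation of at least 60% and every replicate at or above 60%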;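 note: 0% = median plate neutral-control signal and 100% = twice that signal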
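Test system: SR-BI-overexpressing, LDLR-lacking CHO cells. Measured by: DiI fluorescence, bottom read. Medium: Ham's F12 with 0.5% BSA, HEPES 25 mM, pH 7.4. Timing: 3 h uptake period with compound, 37 °C.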
AHR act: AHR activators, primary screen, cell-based, luminescence, luciferase reporter, human. AHR-responsive luciferase reporter cells. activation, % at 5 µM. actives 2.5% (n = 320,000). AID 2796, 2010; in the data active = activation above about 47%;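 note: 0% = vehicle wells and 100% = reference agonist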
SR-BI HDL uptake: inhibitors of SR-BI mediated HDL lipid uptake, primary screen, ldlA[mSR-BI] cells, fluorescence, single point | ldlA[mSR-BI] CHO cells, DiI-HDL uptake fluorescence, 3 h | inhibition, % at 12.5 µM | actives 0.96% (n = 320,000);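 active = mean replicate inhibition of at least 70% and a set share of replicates each scoring 70 or more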;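 note: 0% = median of neutral control wells and 100% = median of positive control wells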
FXN GAA850 act: FXN promoter activators, primary screen, cell-based, luciferase luminescence, HEK293 lucGAA850 | actives 0.56% (n = 360,000) | AID 540364, 2011 | HEK293 lucGAA850 FXN promoter luciferase reporter, 24 h; percent of 10 µM SAHA response | activation, % at 6 µM;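 active = activation above the average of all compounds screened plus 3 SD, cutoff fixed separately per campaign, cut at about 7.5% in these data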;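 note: 0% = DMSO wells and 100% = 10 µM SAHA wells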
AHR act confirm: AHR activators, confirmation, cell-based, luminescence, luciferase reporter, human; shares compounds with AHR act; human cells, AHR-responsive luciferase reporter; activation, % at 9 µM; actives 87% (n = 2,300); in the data active = activation above about 49%;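 note: HepG2 hepatoma cells carrying a DRE-driven firefly luciferase reporter; 0% = vehicle wells and 100% = reference agonist wells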
PXR act counter: human PXR activators, counter-screen for AHR activator project, cell-based, luciferase luminescence; activation, % at 11.6 µM; cell-based PXR reporter; actives 88% (n = 2,300); shares compounds with AHR act; in the data active = activation above about 11%;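 note: human hepatoma DPX-2 cells expressing full-length human PXR; 0% = DMSO and 100% = reference agonist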
Target sequence (O75469 whole entry, looked up): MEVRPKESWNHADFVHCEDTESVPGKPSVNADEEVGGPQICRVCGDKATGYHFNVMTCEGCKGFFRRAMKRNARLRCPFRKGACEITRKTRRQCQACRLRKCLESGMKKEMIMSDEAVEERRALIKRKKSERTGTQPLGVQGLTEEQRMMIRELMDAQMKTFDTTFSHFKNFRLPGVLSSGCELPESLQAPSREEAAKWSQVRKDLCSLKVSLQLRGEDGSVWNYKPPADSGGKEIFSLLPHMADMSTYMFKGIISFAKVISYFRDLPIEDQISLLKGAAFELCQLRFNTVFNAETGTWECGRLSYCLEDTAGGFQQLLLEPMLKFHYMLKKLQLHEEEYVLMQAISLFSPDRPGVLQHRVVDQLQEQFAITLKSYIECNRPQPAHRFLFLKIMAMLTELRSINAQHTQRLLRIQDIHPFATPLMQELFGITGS
Active calls of the source: *.

What do the screens show for `C=C1CCN([C@@H](Cc2ccccc2)C(=O)NCCCc2ccccc2)S(=O)(=O)c2ccccc21`?
GASC-1 inh: -3.6; SR-BI uptake up: 12.8; AHR act: -1.7; SR-BI HDL uptake: -12.8; FXN GAA850 act: -1.7

How did Cc1ccc(C(=O)OCC(=O)NC(C)c2ccccc2)cc1C (stereo not given) do in these assays?
GASC-1 inh: -5.9; SR-BI uptake up: -3.3; AHR act: 0.1; SR-BI HDL uptake: 3.3; FXN GAA850 act: 0.8

What do the screens show for `COc1ccc(Br)cc1C(=O)Nc1ccccc1-c1ccccc1`?
GASC-1 inh: 4.7; SR-BI uptake up: -47.2; AHR act: 81.5*; SR-BI HDL uptake: 47.2; FXN GAA850 act: 1.1; AHR act confirm: 76.2*; PXR act counter: 12.7*

What do the screens show for `CCOc1cc(-c2nc(-c3ccc(C)nc3OCC)no2)cc(OCC)c1OCC`?
GASC-1 inh: 11.8; SR-BI uptake up: -69.3; AHR act: 3.3; SR-BI HDL uptake: 69.3; FXN GAA850 act: 0.2

What do the screens show for `COc1ccccc1C1CC(c2cccs2)=Nc2ccccc2S1` (stereo not given)?
GASC-1 inh: -2.9; SR-BI uptake up: -15.0; AHR act: 102.0*; SR-BI HDL uptake: 15.0; FXN GAA850 act: 6.9; AHR act confirm: 93.3*; PXR act counter: 55.0*

How did COc1ccc(NC(=O)c2nc[nH]c2C(=O)NCCCCCNC(=O)OC(C)(C)C)cc1 do in these assays?
GASC-1 inh: 0.4; AHR act: 133.5*; AHR act confirm: 141.2*; PXR act counter: 29.6*

Results for Cc1ccc2nc(C(Cl)(Cl)Cl)nc(N/N=C/c3ccncc3)c2c1 ?
GASC-1 inh: 1.2; SR-BI uptake up: 3.5; AHR act: 92.5*; SR-BI HDL uptake: -3.5; FXN GAA850 act: 0.8; AHR act confirm: 109.7*; PXR act counter: 15.4*

How did CCCc1cc(=O)oc2cc(C)cc(OCC(=O)NCc3ccncc3)c12 do in these assays?
GASC-1 inh: -4.9; SR-BI uptake up: -3.2; AHR act: 39.3; SR-BI HDL uptake: 3.2; FXN GAA850 act: -0.2

How did Cc1cccc(NC(=S)N/N=C/c2cccc([N+](=O)[O-])c2)c1 do in these assays?
GASC-1 inh: -1.5; SR-BI uptake up: -10.0; AHR act: 133.9*; SR-BI HDL uptake: 10.0; FXN GAA850 act: 0.8; AHR act confirm: 145.1*; PXR act counter: 41.0*

What do the screens show for `Cc1cc2oc(C(=O)NCc3ccncc3)c(C)c2cc1C`?
GASC-1 inh: -0.7; AHR act: 89.4*; FXN GAA850 act: 0.7; AHR act confirm: 49.8*; PXR act counter: 28.5*

Results for O=C(CSc1nnc(CNC(=O)c2ccc(F)cc2)o1)NCc1ccc2c(c1)OCO2 ?
GASC-1 inh: 1.2; SR-BI uptake up: 1.8; AHR act: 21.4; SR-BI HDL uptake: -1.8; FXN GAA850 act: 0.2

What do the screens show for `COC(=O)Nc1sc2c(c1C(N)=O)CCC(C)C2` (stereo not given)?
GASC-1 inh: 17.1; SR-BI uptake up: -47.7; AHR act: 8.1; SR-BI HDL uptake: 47.7; FXN GAA850 act: 2.5

Results for COc1cccc(NC(=O)CN(C)C(=O)c2ccc3c(c2)S(=O)(=O)N=C2CCCCCN23)c1 ?
GASC-1 inh: 0.1; SR-BI uptake up: -22.2; AHR act: -1.4; SR-BI HDL uptake: 22.2; FXN GAA850 act: -0.8

How did COc1ccc(CNC(=O)CN(C(=O)CCC(=O)Nc2nccs2)c2ccc(C)cc2)cc1 do in these assays?
GASC-1 inh: 0.0; SR-BI uptake up: 19.3; AHR act: 2.9; SR-BI HDL uptake: -19.3; FXN GAA850 act: 1.4

Bioassay records deposited in PubChem by several laboratories.
